Screening results: PubChem BioAssay, several laboratories
b-catenin transl: alters nuclear translocation of beta-catenin in HeLa cells; immunofluorescence imaging; nuclear translocation activity, % at 5 µM; 190,000 compounds, 0.3% hits; AID 1665;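 active = nuclear translocation activity above 50% at 5 µM, with a well cell count of 50 or more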;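 also: per-cell ratio of nuclear to cytoplasmic median beta-catenin stain intensity; plate controls were DMSO negative control for no effect and GSK-3 inhibitor IX positive control for full effect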
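Test system: HeLa cells, endogenous beta-catenin; Compound: single 5 µM dose plus 0.02–20 µM confirmation series; Times: compound exposure 24 h at 37°C; Signal: fluorescence imaging of beta-catenin antibody stain plus DAPI; Read-out: % activation, nuclear-to-cytoplasmic median beta-catenin signal ratio per cell.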
BaF3 tox: parental Ba/F3 viability inhibition as JAK2V617F counter-screen; CellTiter-Glo ATP luminescence; 220,000 compounds, 1.1% hits; AID 1486; inhibition, % at 5.6 µM;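 active = inhibition above a per-campaign cutoff, the mean inhibition of all tested compounds plus 3 SD, cut at about 27% in these data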;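 also: 0% = DMSO wells and 100% = JAK Inhibitor I control wells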
Ba/F3 V617F tox: reduce viability of Ba/F3 cells dependent on JAK2V617F. 220,000 compounds, 1.1% hits. Ba/F3 EpoR-JAK2V617F viability, ATP luminescence. AID 1446. inhibition, % at 5.6 µM;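 active = inhibition above the campaign mean plus 3 SD over all tested compounds, cut at about 24% in these data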;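 also: cytokine-independent growth of Ba/F3 cells driven by EpoR plus mutant JAK2; 0% = DMSO-treated cells and 100% = JAK inhibitor I control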
MT stabilizer: microtubule stabilization, imaging screen. HeLa tubulin immunostaining HCS, 24 h; share of cells brighter than vehicle mean+2SD. % tubulin-high responders, % at 10 µM. 200,000 compounds, 0.83% hits;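 active = plate Z-score above 3 for both tubulin-high and condensed-nucleus cell shares, with cell loss under 80%, at 10 µM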;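 also: anti alpha tubulin signal scored within the nucleus-defined area of each cell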
L major viab: inhibitors of Leishmania major promastigote growth. Leishmania major promastigotes, resazurin fluorescence viability. inhibition, % at 10 µM. 200,000 compounds, 9% hits; in the data active = inhibition above about 50%;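 also: promastigotes grown with compound for 44 hours at 28 °C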
APP 5UTR inh: APP translation inhibition | SH-SY5Y APP 5'UTR-luciferase reporter, luminescence | inhibition, % at 2 µM | 190,000 compounds, 0.82% hits;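 active = inhibition above a set limit, derived from the sample mean plus 3 SD, cut at about 45% in these data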
* = called active by the depositor; . = no result shown. Sampled rows, rich in hits. Any-hit rate of the full collection: about 9.6%.

SMILES	b-catenin transl	BaF3 tox	Ba/F3 V617F tox	MT stabilizer	L major viab	APP 5UTR inh
O=C(NNc1nc(-c2ccccc2)cs1)c1ccco1	-2.0	6.3	3.5	6.2	66.8*	-8.2
C/C(=N/NC(=O)c1ccc(Br)o1)c1ccncc1	-2.5	3.5	-2.5	7.4	-2.4	-23.2
CCOc1ccc(C(=O)N[C@H](C(=O)Nc2cccc(S(=O)(=O)N3CCCCC3)c2)C(C)C)cc1	-1.7	7.1	1.1	3.1	97.1*	-3.4
COc1cc(C2C(C#N)=C(N)Oc3c2ccc2ccccc32)ccc1OCC(=O)Nc1cccc(C)c1 (centres undefined)	1.0	5.4	3.6	5.7	75.7*	2.1
C#CC(=O)N(c1cc(OC)ccc1OC)C(C(=O)NC1CCCC1)c1cccs1 (centres undefined)	46.1	103.5*	102.3*	3.4	100.6*	11.2
CC(=O)Nc1nc(C)c(-c2csc(Nc3ccc(O)cc3)n2)s1	14.1	-0.2	9.0	3.2	62.7*	18.3
Fc1ccc(N2CCN(Cc3cnc(N4CCOCC4)s3)CC2)cc1	-1.1	5.6	3.1	3.5	63.6*	19.2
COc1cccc2c1OCC([C@@H]1C[C@H]3CN(Cc4cccc(Cl)c4)C(=O)[C@]34CCCN14)=C2	1.9	7.6	3.3	1.5	59.1*	-15.8
COCCn1c(SCC(=O)NCc2ccco2)nnc1-c1c[nH]c2ccccc12	-1.0	-0.1	-2.8	5.8	-7.2	-7.8
CCn1c2ccccc2c(=O)c2ccccc21	2.1	9.0	2.8	3.3	21.2	9.0
CC(=O)c1ccc(OCC(C)C)c(CN2CCCCC2)c1	1.0	-0.4	-1.2	6.3	85.7*	7.4
CS(=O)(=O)c1sc(C#N)c2c1C(=O)CC(c1ccccc1)C2 (centres undefined)	-3.3	91.8*	99.0*	.	.	.
O=C(CSc1nc2ccccc2c(=O)n1CCCN1CCOCC1)NC12CC3CC(CC(C3)C1)C2	-4.7	8.0	2.6	1.5	24.0	-9.2
COC(=O)C1C(c2ccc(Br)cc2)Nc2nnc(C(F)(F)F)n2C1(C)O (centres undefined)	-0.6	2.2	-1.2	2.1	11.8	-2.2
COc1ccc(S(=O)(=O)N(CC(C)C)CC(C)C)c2cccnc12	2.4	7.5	4.0	5.7	72.2*	8.0
CCOc1ccccc1NC(=S)N1CCC(NC(=O)NC23CC4CC(CC(C4)C2)C3)CC1	-1.7	0.9	-4.3	2.3	60.2*	-12.6
CN1/C(=C\C=N\NC(=O)c2ccc(O)cc2)C(C)(C)c2ccccc21	0.5	42.3*	36.5*	7.1	85.6*	-0.6
CCN(CC)C(=O)C(=O)Nc1ccc(OCc2ccccc2)cc1	0.8	3.6	-1.3	5.0	0.6	-11.5
CC(C)(C)c1ccc(NC(=O)N2CCCN(c3ccc([N+](=O)[O-])cn3)CC2)cc1	0.3	-0.7	1.5	.	.	.
CCNc1ccc(C(=O)NN=C2CCCC2)cc1[N+](=O)[O-]	-3.1	5.6	1.4	1.7	-4.6	64.9*
COc1cccc(C(=O)OCC(=O)c2c[nH]c3ccccc23)c1O	-4.6	-1.2	-2.8	4.2	26.1	-24.6
COc1ccccc1Nc1nc(-c2sc(NC(=O)c3cccc(Cl)c3)nc2C)cs1	.	1.9	-2.6	4.2	9.7	-11.2
Cc1ccc(C)c(NS(=O)(=O)c2cc(C(=O)N3CCc4ccccc4C3)ccc2Cl)c1	-0.4	3.3	7.2	1.9	98.3*	-6.9
Cc1ccc(S(=O)(=O)/C(=C\N(C)C)c2cnc(Cl)s2)cc1	1.4	5.8	-0.4	4.1	1.3	-11.2
COc1ccc(-c2cc(-c3n[nH]c(=S)n3-c3ccccc3Cl)[nH]n2)cc1	-2.7	4.0	1.1	2.3	-3.6	-10.4
SMILES	b-catenin transl	BaF3 tox	Ba/F3 V617F tox	MT stabilizer	L major viab	APP 5UTR inh
Fc1cccc(F)c1-n1c(CN2CCCC2)csc1=S	-1.9	7.8	-0.9	4.7	10.1	-9.4
CN(c1ccc(C(=O)N2CCN(Cc3ccc4c(c3)OCO4)CC2)cc1)S(C)(=O)=O	4.6	1.6	-2.4	2.3	-6.3	22.5
C=CCCC(=O)Nc1nc(C)c(-c2csc(Nc3cc(OC)ccc3OC)n2)s1	70.2*	58.6*	33.6*	31.0*	18.7	53.1*
COc1ccc(S(=O)(=O)n2nc(OC(C)=O)cc2N(C(C)=O)C(C)=O)cc1	-3.8	-0.3	-0.5	8.4	-5.2	-4.9
O=C(Nc1cccc(S(=O)(=O)NCc2ccco2)c1)c1cc(-c2ccc(F)cc2)nc2ccccc12	-1.6	14.1	0.6	3.1	97.7*	-8.3
Cc1ccccc1Nc1cc(C(=O)NCc2ccco2)c2ccccc2n1	-2.3	1.4	-0.2	2.7	76.4*	-1.0
COC(=O)c1ccc(-n2c(C)cc(-c3csc(NC(=O)c4ccc(S(=O)(=O)N(C)C)cc4)n3)c2C)cc1	-0.4	8.9	0.1	2.6	56.9*	-7.9
CCOc1ccc(-c2c(C)n([O-])c3c([n+]2=O)CCCCC3)cc1	-3.0	3.3	-3.2	4.2	-10.1	-6.2
O=C(c1ccccc1)c1ccc2nc(-c3ccc(NC(=O)c4ccccc4F)cc3)[nH]c2c1	.	3.6	-1.9	9.0	61.2*	-9.1
CN(C)CCN=Cc1c(O)n(Cc2ccc3c(c2)OCO3)c(=O)c2ccccc12	-1.5	3.1	-0.2	2.0	73.7*	3.4
O=S(Cc1ccc(Br)cc1)Cc1nnc(SCc2c(Cl)cccc2Cl)n1-c1ccccc1 (centres undefined)	-0.2	11.8	1.1	1.6	96.0*	-10.8
c1ccc(C(c2ccccc2)c2noc(CN3CCN(C4CCCC4)CC3)n2)cc1	1.4	4.7	2.6	4.3	84.1*	3.6
CCCCNC(=O)COC(=O)c1ccccc1F	-1.2	-3.2	-1.8	.	.	.
CCOc1ccc(N(CC(=O)NCc2ccccc2)S(=O)(=O)c2c(C)noc2C)cc1	-0.6	7.6	-2.6	2.6	0.8	-4.1
O=C(c1cc(N2C(=O)C3C4CCC(C4)C3C2=O)ccc1Cl)N1CCN(c2ccccc2F)CC1 (centres undefined)	-0.7	5.7	-0.8	1.6	75.1*	-9.8
CCOc1ccc(C(=O)NC(=S)NCc2cccnc2)cc1[N+](=O)[O-]	-1.5	-1.6	-2.6	2.2	-6.7	-13.4
CCOC(=O)CCc1c(C)nc(-n2[nH]c(C)c(CCO)c2=O)[nH]c1=O	-0.5	1.6	3.6	3.1	-4.6	-16.1
COc1ccc(CN2CCCC2C(=O)Nc2ccc(OC)c(OC)c2)cc1OC (centres undefined)	1.3	2.9	1.2	3.1	0.9	-9.9
Cc1ccc(C(=O)CCNc2ccccc2)o1	-0.7	0.2	-4.8	1.3	94.5*	3.7
COc1ccccc1N(C)S(=O)(=O)c1ccc(C(=O)OCC(=O)c2c[nH]c3ccccc23)cc1	2.5	3.4	2.0	2.8	100.1*	-6.5
COc1ccc(OC)c(S(=O)(=O)NC(N)=NCCc2ccccc2OC)c1	-0.4	6.0	1.1	1.5	-1.6	-2.9
